Source: publication PMC8399557 (Journal of medicinal chemistry, 2020)

Key:
Type in all cases: physicochemical
[1] = Optical properties; conditions: for Abs (nm) / Em (nm) / Extinction Coefficient (cm^−1M^−1) / Stokes Shift (nm): in methanol; for Quantum yield (%, in Methanol): quinine bisulfate as the reference
[2] = Water solubility judged by silica TLC with water as the mobile phase
[3] = Solvolytic stability of difluoro-dioxaborinins by 19F NMR in water/DMSO; conditions: for times more resistant to solvolysis than 1: in 50 M H2O; for Stability (t1/2, h) 10% H2O/90% DMSO / Stability (t1/2, h) 90% H2O/10% DMSO: solvolysis half-life, 19F NMR, 25 °C; for Stability (t1/2, h) 10% H2O/90% DMSO: 10% H2O/90% DMSO (5.55 M H2O); for Stability (t1/2, h) 90% H2O/10% DMSO: 90% H2O/10% DMSO (50 M H2O); for Fold increase in stability (90% to 10% H2O): solvolysis in 5.5 M H2O vs. 50 M H2O; for fold more rapid solvolysis than 5: determined in 5.55 M H2O; for relative solvolytic stability (in words): comparison among Figure 2 / Table 1 compounds, 10% water/90% DMSO
In short: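 Test compound was held in 10% or 90% aqueous DMSO, with aqueous portions in 1X PBS (pH 7.4, 10 mM), and 19F NMR spectra were integrated over time. The fraction of 19F on the test compound was taken as its integral divided by the sum of all fluoride integrals. Fractions versus time were fitted to P = exp(−k*t), and half-lives were derived from k.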

| SMILES | Abs (nm) [1] [nm] | Em (nm) [1] [nm] | Extinction Coefficient (cm^−1M^−1) [1] | Stokes Shift (nm) [1] [nm] | times more resistant to solvolysis than 1 [3] [times] | Stability (t1/2, h) 10% H2O/90% DMSO [3] [h] | Stability (t1/2, h) 90% H2O/10% DMSO [3] [h] | Fold increase in stability (90% to 10% H2O) [3] [fold] | Quantum yield (%, in Methanol) [1] [%] | fold more rapid solvolysis than 5 [3] [fold] | solvolysis in the absence of water ([3]; 100% DMSO) | fraction decomposed at 110 min (one F-18 half-life) post i.v. injection ([3]; assuming the in vitro solvolysis rate translates in vivo) [%] | solvolysis half-life compared with F-18 nuclear decay half-life ([3]; Table 1 conditions) [h] | water solubility (in words) [2] | relative solvolytic stability (in words) [3] |
| --- | --- | --- | --- | --- | --- | --- | --- | --- | --- | --- | --- | --- | --- | --- | --- |
| CCOC(=O)CCC1=C(C)O[B-](F)(F)[O+]=C1C [Compound 6, Ethyl 3-(2,2-difluoro-4,6-dimethyl-2H-1λ^3,3,2λ^4-dioxaborinin-5-yl)propanoate] | 301 | 307 | 12,600 cm^−1M^−1 | 6 | 1.9 | 24.6 ± 0.5 | 5.19 ± 0.15 | 4.7 | – | – | – | – | – | water solubility that allowed them to be resolved on silica TLC with water as the mobile phase | – |
| CC1=CC(C)=[O+][B-](F)(F)O1 [Compound 1, 2,2-Difluoro-4,6-dimethyl-2H-1λ^3,3,2λ^4-dioxaborinine] | 279 | 305 | 9,180 cm^−1M^−1 | 26 | – | 7.63 ± 0.18 | 2.73 ± 0.02 | 2.8 | – | – | not observed | 37 | – | water solubility that allowed them to be resolved on silica TLC with water as the mobile phase | second most rapid difluoro-dioxaborinin to undergo aqueous solvolysis |
| CCC1=C(C)O[B-](F)(F)[O+]=C1C [Compound 3, 5-Ethyl-2,2-difluoro-4,6-dimethyl-2H-1λ^3,3,2λ^4-dioxaborinine] | 303 | 306 | 12,000 cm^−1M^−1 | 3 | 5.6 | 53.9 ± 1.5 | 15.2 ± 0.5 | 3.5 | – | – | – | – | – | water solubility that allowed them to be resolved on silica TLC with water as the mobile phase | – |
| CC1=[O+][B-](F)(F)OC(C)=C1C [Compound 2, 2,2-Difluoro-4,5,6-trimethyl-2H-1λ^3,3,2λ^4-dioxaborinine] | 303 | 307 | 12,200 cm^−1M^−1 | 4 | 6.2 | 53.9 ± 1.1 | 17.1 ± 0.7 | 3.2 | – | – | – | – | – | water solubility that allowed them to be resolved on silica TLC with water as the mobile phase | – |

The next lines start with results.

| Abs (nm) [1] [nm] | Em (nm) [1] [nm] | Extinction Coefficient (cm^−1M^−1) [1] | Stokes Shift (nm) [1] [nm] | times more resistant to solvolysis than 1 [3] [times] | Stability (t1/2, h) 10% H2O/90% DMSO [3] [h] | Stability (t1/2, h) 90% H2O/10% DMSO [3] [h] | Fold increase in stability (90% to 10% H2O) [3] [fold] | Quantum yield (%, in Methanol) [1] [%] | fold more rapid solvolysis than 5 [3] [fold] | solvolysis in the absence of water ([3]; 100% DMSO) | fraction decomposed at 110 min (one F-18 half-life) post i.v. injection ([3]; assuming the in vitro solvolysis rate translates in vivo) [%] | solvolysis half-life compared with F-18 nuclear decay half-life ([3]; Table 1 conditions) [h] | SMILES | water solubility (in words) [2] | relative solvolytic stability (in words) [3] |
| --- | --- | --- | --- | --- | --- | --- | --- | --- | --- | --- | --- | --- | --- | --- | --- |
| 430 | 512 | 50,800 cm^−1M^−1 | 82 | – | 11.9 ± 0.4 | – | – | 3.0 | 33 | – | – | – | COc1cc(/C=C/C2=CC(/C=C/c3ccc(OC(=O)c4c(F)cc(F)cc4F)c(OC)c3)=[O+][B-](F)(F)O2)ccc1OC(=O)c1c(F)cc(F)cc1F [Compound 9, ((1E,1′E)-(2,2-difluoro-2H-1λ^3,3,2λ^4-dioxaborinine-4,6-diyl)bis(ethene-2,1-diyl))bis(2-methoxy-4,1-phenylene) bis(2,4,6-trifluorobenzoate)] | – | – |
| 434 | 509 | 54,000 cm^−1M^−1 | 75 | – | 16.0 ± 0.2 | – | – | 3.1 | 24 | – | – | – | COc1cc(/C=C/C2=CC(/C=C/c3ccc(OC(=O)CCN4C(=O)C=CC4=O)c(OC)c3)=[O+][B-](F)(F)O2)ccc1OC(=O)CCN1C(=O)C=CC1=O [Compound 10, ((1E,1′E)-(2,2-difluoro-2H-1λ^3,3,2λ^4-dioxaborinine-4,6-diyl)bis(ethene-2,1-diyl))bis(2-methoxy-4,1-phenylene) bis(3-(2,5-dioxo-2,5-dihydro-1H-pyrrol-1-yl)propanoate)] | – | – |
| 325 | 328 | 19,800 cm^−1M^−1 | 3 | – | 4.46 ± 0.05 | – | – | – | – | – | – | > 1.83 | CC1=CC(c2ccccc2)=[O+][B-](F)(F)O1 [Compound 14, 2,2-Difluoro-4-methyl-6-phenyl-2H-1λ^3,3,2λ^4-dioxaborinine] | – | least stable |
| 303 | 307 | 12,000 cm^−1M^−1 | 4 | 2.5 | 33.7 ± 1.1 | 6.75 ± 0.19 | 5.0 | – | – | – | – | – | CC1=C2CCCCC2=[O+][B-](F)(F)O1 [Compound 15, 2,2-Difluoro-4-methyl-5,6,7,8-tetrahydro-2H-1λ^3,2λ^4-benzo[e][1,3,2]dioxaborinine] | water solubility that allowed them to be resolved on silica TLC with water as the mobile phase | – |
